From ChEMBL document CHEMBL5104108, “Concise synthesis and biological activity evaluation of novel pyrazinyl-aryl urea derivatives against several cancer cell lines, which can especially induce T24 apoptotic and necroptotic cell death” (RSC Med Chem, 2022)
pIC50: −log10 of the molar value. Calls of active or inactive are those of the source. No cut-off for these calls is given here.

How the values were obtained:
[1] = Antiproliferative activity against human HCV-29 cells measured after 48 hrs by MTT assay; assay type: functional, cell-based; conditions: HCV-29, 48 h
How it was run: (§1)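 Cells seeded 5 × 10^3 per well, grown overnight at 37 °C, then exposed to compound at final 1–40 μM (1, 2.5, 5, 7.5, 10, 12.5, 15, 20, 30, 40 μM) for the stated period. MTT added, 4 h at 37 °C, formazan dissolved in DMSO, absorbance read. IC50 = concentration killing 50% of cells relative to untreated control; mean ± S.D. of four independent experiments.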

[2] = Selectivity index, ratio IC50 for antiproliferative activity against human HCV-29 cells over IC50 for antiproliferative activity against human T24 cells; assay type: toxicity, cell-based; conditions: HCV-29 cells versus T24 cells
How it was run: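 MTT assay, 48 h exposure at final 1–40 μM in T24 and normal bladder epithelial HCV29 cells (5 × 10^3/well, seeded overnight, 37 °C). MTT added for 4 h and formazan dissolved in DMSO. IC50 taken relative to untreated control, four parallel samples. SI = IC50(HCV29)/IC50(T24).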

[3] = tested on: T-24; experiment: Antiproliferative activity against human T24 cells measured after 48 hrs by MTT assay; assay type: functional, cell-based; conditions: T-24, 48 h; how it was run: as §1
[4] = tested on: HepG2; experiment: Antiproliferative activity against human HepG2 cells measured after 48 hrs by MTT assay; assay type: functional, cell-based; conditions: HepG2, 48 h; how it was run: as §1
[5] = tested on: MGC-803; experiment: Antiproliferative activity against human MGC-803 cells measured after 48 hrs by MTT assay; assay type: functional, cell-based; conditions: MGC-803, 48 h; how it was run: as §1
[6] = tested on: T-24; experiment: Down-regulation of RIPK1 expression in human T24 cells at 7.5 to 10 uM measured after 16 hrs by Western blot analysis; assay type: functional, cell-based; conditions: dose 7.5-10 µM
How it was run: (§2)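 T24 cells co-incubated 16 h with or without Nec-1 (60 μM). Lysates quantified by BCA, 40 μg protein resolved by SDS-PAGE, transferred to PVDF, probed with primary and peroxidase-conjugated secondary antibodies, detected by ECL. Band gray values normalized to β-actin loading control.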

[7] = Cmax in Sprague-Dawley rat at 12 mg/kg, IG measured HPLC analysis; assay type: ADME, organism-based; parameters: dose 12 mg/kg, route ig; conditions: in vivo, po
[8] = tested on: T-24; experiment: Down-regulation of RIPK2 expression in human T24 cells at 7.5 to 10 uM measured after 16 hrs by Western blot analysis; assay type: functional, cell-based; conditions: dose 7.5-10 µM; how it was run: as §2
[9] = tested on: T-24; experiment: Down-regulation of p-RIPK3 expression in human T24 cells at 7.5 to 10 uM measured after 16 hrs by Western blot analysis; assay type: functional, cell-based; conditions: dose 7.5-10 µM; how it was run: as §2
[10] = Half-life in Sprague-Dawley rat at 12 mg/kg, IG measured HPLC analysis; assay type: ADME, organism-based; conditions: in vivo, po
[11] = MRT (0 to 48 hrs) in Sprague-Dawley rat at 12 mg/kg, IG measured HPLC analysis; assay type: ADME, organism-based; conditions: in vivo, po
How it was run: (§3)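 Fasted (12 h) male-unspecified Sprague-Dawley rats (250 ± 20 g), n = 6 per group. Single intragastric dose of suspension (2 mg mL−1 in Tween 80/0.9% NaCl 1.5:5 v/v). Orbital blood drawn at 0.5–48 h and plasma assayed by reversed-phase C18 HPLC-UV. One-compartment fit, weight 1.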

[12] = Clearance in Sprague-Dawley rat at 12 mg/kg, IG measured HPLC analysis; assay type: ADME, organism-based; conditions: in vivo, po
[13] = Absorption rate constant in Sprague-Dawley rat at 12 mg/kg, IG measured HPLC analysis; assay type: ADME, organism-based; conditions: in vivo, po
[14] = AUMC in Sprague-Dawley rat at 12 mg/kg, IG measured HPLC analysis; assay type: ADME, organism-based; conditions: in vivo, po
[15] = AUC (0 to 48 hrs) in Sprague-Dawley rat at 12 mg/kg, IG measured HPLC analysis; assay type: ADME, organism-based; parameters: time < 48 hr, dose 12 mg/kg, route ig; conditions: in vivo, po
[16] = tested on: T-24; experiment: Down-regulation of p-MLKL expression in human T24 cells at 7.5 to 10 uM measured after 16 hrs by Western blot analysis; assay type: functional, cell-based; conditions: dose 7.5-10 µM; how it was run: as §2
[17] = Tmax in Sprague-Dawley rat at 12 mg/kg, IG measured HPLC analysis; assay type: ADME, organism-based; conditions: in vivo, po; how it was run: as §3
[18] = tested on: T-24; experiment: Down-regulation of RIPK3 expression in human T24 cells at 7.5 to 10 uM measured after 16 hrs by Western blot analysis; assay type: functional, cell-based; conditions: dose 7.5-10 µM; how it was run: as §2
[19] = tested on: T-24; experiment: Down-regulation of p-RIPK1 expression in human T24 cells at 7.5 to 10 uM measured after 16 hrs by Western blot analysis; assay type: functional, cell-based; conditions: dose 7.5-10 µM; how it was run: as §2
[20] = tested on: T-24; experiment: Down-regulation of MLKL expression in human T24 cells at 7.5 to 10 uM measured after 16 hrs by Western blot analysis; assay type: functional, cell-based; conditions: dose 7.5-10 µM; how it was run: as §2

SMILES | pIC50 [4] | pIC50 [5] | pIC50 [1] | SI [2] | pIC50 [3] | further results
CCc1cccc(CC)c1NC(=O)Nc1cccc(CNc2nccnc2Cl)c1 | 4.97 | 5.21 | 4.73 | – | 5.19 | –
CS(=O)(=O)c1ccc(NC(=O)Nc2cccc(CNc3nccnc3Cl)c2)cc1 | 4.82 | 4.91 | < 4.40 | – | 4.53 | –
Nc1ccn([C@@H]2O[C@H](CO)[C@@H](O)C2(F)F)c(=O)n1 [GEMCITABINE] | – | – | 4.67 | 2.12 | – | –
COc1ccccc1NC(=O)Nc1cccc(CNc2nccnc2Cl)c1 | 4.86 | 4.91 | 4.74 | 1.74 | 4.98 | –
O=C(Nc1ccccc1)Nc1cccc(CNc2nccnc2Cl)c1 | 4.81 | 4.79 | 4.44 | 1.83 | 4.70 | –
Cc1ccc(NC(=O)Nc2cccc(CNc3nccnc3Cl)c2)cc1C | 4.97 | 5.01 | 4.89 | 1.43 | 5.05 | –
CN(C)c1ccc(NC(=O)Nc2cccc(CNc3nccnc3Cl)c2)cc1 | < 4.40 | 4.94 | < 4.40 | – | 4.69 | –
Cc1ccccc1NC(=O)Nc1cccc(CNc2nccnc2Cl)c1 | 4.82 | 4.85 | 4.47 | 2.47 | 4.87 | –
O=C(Nc1cccc(CNc2nccnc2Cl)c1)Nc1cccc2ccccc12 | < 4.40 | 4.49 | < 4.40 | – | < 4.40 | –
O=C(Nc1cccc(CNc2nccnc2Cl)c1)NC1CCCCC1 | < 4.40 | < 4.40 | < 4.40 | – | < 4.40 | –
Cc1ccc(NC(=O)Nc2cccc(CNc3nccnc3Cl)c2)cc1 | 4.94 | 4.92 | 4.70 | 2.05 | 5.01 | –
COc1ccc(NC(=O)Nc2cccc(CNc3nccnc3Cl)c2)cc1 | 4.92 | 5.03 | 4.68 | 2.13 | 5.01 | –
O=C(Nc1cccc(CNc2nccnc2Cl)c1)NC1CCCC1 | 4.73 | 4.63 | < 4.40 | – | < 4.40 | –
Cc1cccc(NC(=O)Nc2cccc(CNc3nccnc3Cl)c2)c1 | 4.95 | 4.84 | 4.55 | 2.96 | 5.02 | –
Cc1ccc(NC(=O)Nc2cccc(CNc3nccnc3Cl)c2)cc1Cl | 4.95 | 4.76 | 4.67 | 2.91 | 5.13 | –

Further lines, with some results ahead:

pIC50 [4] | pIC50 [5] | SMILES | pIC50 [1] | SI [2] | pIC50 [3] | further results
5.08 | 5.30 | O=C(Nc1ccc(Cl)cc1)Nc1cccc(CNc2nccnc2Cl)c1 | 4.71 | 3.54 | 5.26 | –
5.10 | 5.03 | CCc1ccccc1NC(=O)Nc1cccc(CNc2nccnc2Cl)c1 | 4.79 | 1.88 | 5.06 | –
5.07 | 5.15 | O=C(Nc1cccc(CNc2nccnc2Cl)c1)Nc1ccccc1Cl | 4.55 | 4.21 | 5.18 | –
5.15 | 5.14 | CCOc1ccc(NC(=O)Nc2cccc(CNc3nccnc3Cl)c2)cc1 | 4.52 | 3.36 | 5.04 | –
4.98 | 5.19 | O=C(Nc1cccc(CNc2nccnc2Cl)c1)Nc1ccccc1F | 4.60 | 3.37 | 5.13 | –
4.98 | 5.02 | CNC(=O)c1cc(Oc2ccc(NC(=O)Nc3ccc(Cl)c(C(F)(F)F)c3)c(F)c2)ccn1 [REGORAFENIB] | 4.89 | 2.16 | 5.22 | Activity [6]: Active; Cmax [7]: 3100 ng/mL; Activity [8]: Active; Activity [9]: Active; half-life [10]: 304 min; MRT last [11]: 7.29 h; CL/F [12]: 0.986 mL/min; Ka [13]: 0.138 h⁻¹; AUMC [14]: 737185 hr2.ng/ml; AUC(0-t) at 48 h [15]: 50700 ng·h/mL; Activity [16]: Active; Tmax [17]: 8.07 h; Activity [18]: Active; Activity [19]: Active; Activity [20]: Active
5.12 | 5.32 | CC(C)(C)c1ccc(NC(=O)Nc2cccc(CNc3nccnc3Cl)c2)cc1 | 4.82 | 2.54 | 5.22 | –
5.21 | 5.30 | O=C(Nc1cccc(CNc2nccnc2Cl)c1)Nc1ccc(Cl)c(Cl)c1 | 4.57 | 5.22 | 5.28 | –
5.14 | 5.19 | O=C(Nc1cccc(CNc2nccnc2Cl)c1)Nc1ccc(Cl)cc1Cl | 4.60 | 4.42 | 5.24 | –
5.04 | 5.27 | O=C(Nc1cccc(Cl)c1)Nc1cccc(CNc2nccnc2Cl)c1 | 4.67 | 3.14 | 5.17 | –
5.17 | 5.13 | O=C(Nc1cccc(CNc2nccnc2Cl)c1)Nc1ccc(Cl)cc1Br | 4.62 | 3.61 | 5.18 | –
5.21 | 5.14 | O=C(Nc1cccc(CNc2nccnc2Cl)c1)Nc1cccc(C(F)(F)F)c1 | 4.54 | 5.64 | 5.29 | –
5.03 | 5.00 | Cc1ccc(NC(=O)Nc2cccc(CNc3nccnc3Cl)c2)c(C)c1 | 4.62 | 2.58 | 5.03 | –
5.17 | 5.30 | O=C(Nc1cccc(CNc2nccnc2Cl)c1)Nc1ccc(F)c(Cl)c1 | 4.61 | 4.94 | 5.30 | –
